According to ChEMBL document CHEMBL5712070, “Discovery of a chemical probe for the L3MBTL3 methyllysine reader domain” (Nat Chem Biol, 2013):
Activity calls are given as the source filed them. The rule behind the calls is not given here.

How the values were obtained:
[1] = target: Chromobox protein homolog 7 (Homo sapiens, UniProt O95931); test: Inhibition of chromo domain containing CBX7 (unknown origin) using H4K20me2 peptide by Alpha-Screen methylated histone peptide competition assay
[2] = target: TP53-binding protein 1 (Homo sapiens, UniProt Q12888); test: Binding affinity to 53BP1 (unknown origin) by ITC assay
[3] = target: T1, Lethal(3)malignant brain tumor-like protein 3 (Homo sapiens, UniProt Q96JM7); test: Binding affinity to GFP-tagged full length L3MBTL3 (unknown origin) assessed as diffusion coefficient at 0.1 uM (reference value: 0.037549815 um2/s)
T1 sequence (Q96JM7 whole entry): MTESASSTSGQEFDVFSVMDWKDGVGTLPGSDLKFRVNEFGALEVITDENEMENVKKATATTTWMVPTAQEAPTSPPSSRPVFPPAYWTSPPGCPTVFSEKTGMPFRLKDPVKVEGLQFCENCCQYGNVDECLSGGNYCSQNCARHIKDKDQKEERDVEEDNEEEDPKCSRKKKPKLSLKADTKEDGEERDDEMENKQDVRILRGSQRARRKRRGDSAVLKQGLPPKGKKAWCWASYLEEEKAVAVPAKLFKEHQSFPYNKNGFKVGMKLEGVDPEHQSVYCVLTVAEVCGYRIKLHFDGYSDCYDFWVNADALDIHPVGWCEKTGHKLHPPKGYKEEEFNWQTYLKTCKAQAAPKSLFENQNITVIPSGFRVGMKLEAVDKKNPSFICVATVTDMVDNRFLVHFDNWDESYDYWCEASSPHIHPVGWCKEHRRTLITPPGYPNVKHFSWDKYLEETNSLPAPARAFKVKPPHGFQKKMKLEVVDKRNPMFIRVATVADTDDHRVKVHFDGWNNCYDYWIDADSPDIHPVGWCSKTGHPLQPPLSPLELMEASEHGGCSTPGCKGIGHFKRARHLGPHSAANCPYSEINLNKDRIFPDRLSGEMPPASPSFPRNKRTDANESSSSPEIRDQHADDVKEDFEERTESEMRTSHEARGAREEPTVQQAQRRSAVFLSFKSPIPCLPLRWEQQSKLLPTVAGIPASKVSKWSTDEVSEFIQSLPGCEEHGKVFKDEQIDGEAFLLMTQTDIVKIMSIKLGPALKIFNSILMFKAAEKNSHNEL

[4] = target: T2, Muscarinic acetylcholine receptor M1 (Homo sapiens, UniProt P11229); test: Antagonist activity at human M1 receptor assessed as reduction in acetylcholine-induced response by Schild analysis; type: functional; conditions: read-out: pA2 (converted)
T2 sequence (P11229 whole entry): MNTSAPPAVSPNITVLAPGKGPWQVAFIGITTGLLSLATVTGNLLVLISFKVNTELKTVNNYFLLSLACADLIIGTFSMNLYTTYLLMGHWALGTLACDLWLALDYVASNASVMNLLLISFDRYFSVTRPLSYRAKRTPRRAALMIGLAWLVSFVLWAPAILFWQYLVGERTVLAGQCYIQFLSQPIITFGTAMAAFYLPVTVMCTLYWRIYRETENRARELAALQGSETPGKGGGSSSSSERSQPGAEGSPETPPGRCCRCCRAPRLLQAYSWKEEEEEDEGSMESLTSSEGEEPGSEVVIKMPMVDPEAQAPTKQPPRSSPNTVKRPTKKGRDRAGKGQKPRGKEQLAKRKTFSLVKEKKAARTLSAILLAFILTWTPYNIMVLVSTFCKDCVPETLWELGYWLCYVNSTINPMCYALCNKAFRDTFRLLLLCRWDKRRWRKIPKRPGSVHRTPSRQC

[5] = target: T3, Lethal(3)malignant brain tumor-like protein 3 (Homo sapiens) (UniProt Q96JM7); conditions: dose 0.05 µM
T3 sequence (whole entry): T1 sequence (Q96JM7 whole entry)

[6] = target: T2, Muscarinic acetylcholine receptor M1; test: Inhibition of M1 receptor (unknown origin) by radioligand binding assay
How it was run: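 Radioligand competition binding; the value is reported as a Ki.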

[7] = Cytotoxicity in HEK293T/17 cells assessed as effect on cell viability up to 100 uM incubated for 24 hrs by CellTiter-Glo luminescent cell viability assay; type: toxicity, cell-based; conditions: human, hek293t/17, 24 h
[8] = target: T3, Lethal(3)malignant brain tumor-like protein 3 (Homo sapiens); conditions: dose 0.01 µM
[9] = species: Homo sapiens; test: Binding affinity to histone demethylase (unknown origin) assessed as change in melting temperature at 50 uM by Differential scanning fluorimetry relative to control
[10] = target: Receptor-type tyrosine-protein kinase FLT3 (Homo sapiens) (UniProt P36888); test: Inhibition of FLT3 (unknown origin) at 10 uM relative to control
[11] = target: T3, Lethal(3)malignant brain tumor-like protein 3 (Homo sapiens); conditions: dose 0.01 µM; remark: listed apart in the source
[12] = target: T3, Lethal(3)malignant brain tumor-like protein 3 (Homo sapiens); conditions: dose 0.1 µM
[13] = target: T1, Lethal(3)malignant brain tumor-like protein 3; test: Binding affinity to GFP-3MBT tagged L3MBTL3 (unknown origin) assessed as diffusion coefficient at 0.01 uM (reference value: 0.1272 um2/s)
[14] = target: PHD finger protein 20-like protein 1 (Homo sapiens, UniProt A8MW92); test: Binding affinity to tudor domain containing PHF20L1 (unknown origin) by ITC assay
[15] = target: T1, Lethal(3)malignant brain tumor-like protein 3; test: Binding affinity to GFP-3MBT tagged L3MBTL3 (unknown origin) assessed as diffusion coefficient at 0.5 uM (reference value: 0.1272 um2/s)
[16] = target: T2, Muscarinic acetylcholine receptor M1; test: Inhibition of M1 receptor (unknown origin) by Ca2+ mobilization assay; type: functional
[17] = target: T1, Lethal(3)malignant brain tumor-like protein 3; test: Binding affinity to GFP-tagged full length L3MBTL3 (unknown origin) assessed as diffusion coefficient at 0.01 uM (reference value: 0.037549815 um2/s)
[18] = Stability in HEK293T/17 cells assessed as compound degradation after 72 hrs in presence of in cell media; type: ADME, cell-based; conditions: human, hek293t/17, 72 h
How it was run: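 Compound incubated in cell medium with or without HEK293 cells for 72 hours, then examined for degradation products.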

[19] = target: Muscarinic acetylcholine receptor M2 (Homo sapiens) (UniProt P08172); test: Agonist activity at human M2 receptor; type: functional
[20] = target: Sodium-dependent dopamine transporter (Homo sapiens, UniProt Q01959); test: Inhibition of DAT (unknown origin) by radioligand binding assay
[21] = target: Lethal(3)malignant brain tumor-like protein 4 (Homo sapiens, UniProt Q8NA19); test: Inhibition of MBT domain containing L3MBTL4 (unknown origin) using H4K20me2 peptide by Alpha-Screen methylated histone peptide competition assay
[22] = Binding affinity to L3MBTL3 F387A mutant (unknown origin) by ITC assay; design: species or system Homo sapiens

Sequence of TP53-binding protein 1 (Q12888 whole entry, the tested form may be a part): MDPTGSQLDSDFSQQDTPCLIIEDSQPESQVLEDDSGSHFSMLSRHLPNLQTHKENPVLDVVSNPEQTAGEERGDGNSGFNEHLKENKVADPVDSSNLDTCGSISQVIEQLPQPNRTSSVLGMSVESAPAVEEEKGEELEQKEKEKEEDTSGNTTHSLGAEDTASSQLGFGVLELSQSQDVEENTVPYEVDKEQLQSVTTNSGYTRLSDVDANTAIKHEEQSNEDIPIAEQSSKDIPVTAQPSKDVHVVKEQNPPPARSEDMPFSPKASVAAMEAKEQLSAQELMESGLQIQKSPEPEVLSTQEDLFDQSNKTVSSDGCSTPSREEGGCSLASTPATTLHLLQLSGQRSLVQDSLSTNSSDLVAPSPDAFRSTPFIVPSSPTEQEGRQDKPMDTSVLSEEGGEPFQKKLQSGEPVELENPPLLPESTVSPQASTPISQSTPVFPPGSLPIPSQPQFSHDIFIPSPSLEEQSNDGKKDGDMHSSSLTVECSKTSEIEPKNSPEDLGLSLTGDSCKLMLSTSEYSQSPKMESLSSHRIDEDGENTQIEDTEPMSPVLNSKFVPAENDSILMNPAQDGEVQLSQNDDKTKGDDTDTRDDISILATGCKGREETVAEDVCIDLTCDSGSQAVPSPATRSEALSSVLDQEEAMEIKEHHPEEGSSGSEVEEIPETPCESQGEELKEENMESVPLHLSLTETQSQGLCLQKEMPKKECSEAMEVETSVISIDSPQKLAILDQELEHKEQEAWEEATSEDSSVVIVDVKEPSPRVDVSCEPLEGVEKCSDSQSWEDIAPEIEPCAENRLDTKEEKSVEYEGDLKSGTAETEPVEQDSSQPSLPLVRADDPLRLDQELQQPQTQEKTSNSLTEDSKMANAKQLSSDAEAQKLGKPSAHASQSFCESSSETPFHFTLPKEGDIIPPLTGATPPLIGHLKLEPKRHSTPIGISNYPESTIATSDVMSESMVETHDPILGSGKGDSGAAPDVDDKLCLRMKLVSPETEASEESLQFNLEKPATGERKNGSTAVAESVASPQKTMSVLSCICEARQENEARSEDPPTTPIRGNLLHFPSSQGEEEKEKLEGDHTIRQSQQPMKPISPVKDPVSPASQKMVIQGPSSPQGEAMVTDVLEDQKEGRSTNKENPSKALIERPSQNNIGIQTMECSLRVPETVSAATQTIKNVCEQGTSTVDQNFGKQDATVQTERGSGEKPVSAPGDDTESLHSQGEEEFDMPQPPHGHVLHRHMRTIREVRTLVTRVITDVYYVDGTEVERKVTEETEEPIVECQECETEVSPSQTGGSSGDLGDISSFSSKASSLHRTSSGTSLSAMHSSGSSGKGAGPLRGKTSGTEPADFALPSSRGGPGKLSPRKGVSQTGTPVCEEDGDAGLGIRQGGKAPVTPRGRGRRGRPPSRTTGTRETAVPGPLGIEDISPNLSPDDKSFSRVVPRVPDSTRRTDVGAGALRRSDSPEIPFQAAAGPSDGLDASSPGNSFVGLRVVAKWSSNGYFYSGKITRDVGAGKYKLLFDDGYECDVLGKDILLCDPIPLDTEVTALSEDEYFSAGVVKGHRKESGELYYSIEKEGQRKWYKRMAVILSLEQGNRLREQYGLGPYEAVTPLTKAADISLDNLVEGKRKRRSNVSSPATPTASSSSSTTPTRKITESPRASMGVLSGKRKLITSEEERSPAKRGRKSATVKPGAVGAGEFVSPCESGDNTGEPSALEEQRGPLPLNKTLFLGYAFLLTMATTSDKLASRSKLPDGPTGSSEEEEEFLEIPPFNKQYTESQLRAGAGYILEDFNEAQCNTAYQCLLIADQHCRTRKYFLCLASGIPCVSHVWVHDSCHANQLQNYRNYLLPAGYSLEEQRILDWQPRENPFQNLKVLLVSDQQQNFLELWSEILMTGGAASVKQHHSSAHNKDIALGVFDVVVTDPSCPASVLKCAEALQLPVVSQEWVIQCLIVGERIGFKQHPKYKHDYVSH
Sequence of Lethal(3)malignant brain tumor-like protein 4 (Q8NA19 whole entry, the tested form may be a part): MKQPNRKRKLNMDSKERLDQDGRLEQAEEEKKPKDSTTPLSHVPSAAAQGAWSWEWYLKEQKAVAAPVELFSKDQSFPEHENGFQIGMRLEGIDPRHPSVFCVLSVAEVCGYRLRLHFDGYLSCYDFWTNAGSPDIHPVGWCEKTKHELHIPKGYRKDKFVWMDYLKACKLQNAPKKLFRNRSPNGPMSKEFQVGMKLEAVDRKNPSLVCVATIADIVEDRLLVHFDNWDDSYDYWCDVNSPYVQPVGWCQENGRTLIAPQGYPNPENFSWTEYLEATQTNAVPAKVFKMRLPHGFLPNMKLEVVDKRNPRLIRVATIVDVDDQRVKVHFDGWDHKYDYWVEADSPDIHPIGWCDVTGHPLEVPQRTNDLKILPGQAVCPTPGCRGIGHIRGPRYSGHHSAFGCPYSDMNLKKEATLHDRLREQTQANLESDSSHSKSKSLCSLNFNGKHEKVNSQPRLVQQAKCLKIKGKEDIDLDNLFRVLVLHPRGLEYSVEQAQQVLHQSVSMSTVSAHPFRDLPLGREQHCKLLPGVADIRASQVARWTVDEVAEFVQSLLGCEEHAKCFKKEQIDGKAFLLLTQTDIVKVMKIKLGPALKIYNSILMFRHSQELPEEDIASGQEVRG
Sequence of Muscarinic acetylcholine receptor M2 (Homo sapiens) (P08172 whole entry): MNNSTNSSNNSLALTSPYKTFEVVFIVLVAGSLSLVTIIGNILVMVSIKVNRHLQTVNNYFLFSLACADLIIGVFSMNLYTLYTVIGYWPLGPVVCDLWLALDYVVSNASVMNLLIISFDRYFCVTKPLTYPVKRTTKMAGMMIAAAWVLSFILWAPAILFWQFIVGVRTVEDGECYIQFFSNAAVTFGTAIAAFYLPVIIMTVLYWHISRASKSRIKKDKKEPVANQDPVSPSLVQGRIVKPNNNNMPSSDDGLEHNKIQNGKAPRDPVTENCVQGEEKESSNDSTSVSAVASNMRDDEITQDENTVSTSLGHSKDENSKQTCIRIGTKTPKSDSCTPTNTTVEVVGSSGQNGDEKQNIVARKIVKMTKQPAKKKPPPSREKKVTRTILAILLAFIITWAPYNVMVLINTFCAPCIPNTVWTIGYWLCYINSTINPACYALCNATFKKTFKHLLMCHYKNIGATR
Sequence of Chromobox protein homolog 7 (O95931 whole entry, the tested form may be a part): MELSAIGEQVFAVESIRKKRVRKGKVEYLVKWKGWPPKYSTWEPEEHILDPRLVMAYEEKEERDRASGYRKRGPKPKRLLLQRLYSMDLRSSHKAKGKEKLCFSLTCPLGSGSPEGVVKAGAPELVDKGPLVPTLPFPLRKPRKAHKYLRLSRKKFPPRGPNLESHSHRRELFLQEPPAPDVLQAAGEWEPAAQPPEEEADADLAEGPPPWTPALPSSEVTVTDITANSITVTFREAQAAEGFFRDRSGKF
Sequence of Sodium-dependent dopamine transporter (Q01959 whole entry, the tested form may be a part): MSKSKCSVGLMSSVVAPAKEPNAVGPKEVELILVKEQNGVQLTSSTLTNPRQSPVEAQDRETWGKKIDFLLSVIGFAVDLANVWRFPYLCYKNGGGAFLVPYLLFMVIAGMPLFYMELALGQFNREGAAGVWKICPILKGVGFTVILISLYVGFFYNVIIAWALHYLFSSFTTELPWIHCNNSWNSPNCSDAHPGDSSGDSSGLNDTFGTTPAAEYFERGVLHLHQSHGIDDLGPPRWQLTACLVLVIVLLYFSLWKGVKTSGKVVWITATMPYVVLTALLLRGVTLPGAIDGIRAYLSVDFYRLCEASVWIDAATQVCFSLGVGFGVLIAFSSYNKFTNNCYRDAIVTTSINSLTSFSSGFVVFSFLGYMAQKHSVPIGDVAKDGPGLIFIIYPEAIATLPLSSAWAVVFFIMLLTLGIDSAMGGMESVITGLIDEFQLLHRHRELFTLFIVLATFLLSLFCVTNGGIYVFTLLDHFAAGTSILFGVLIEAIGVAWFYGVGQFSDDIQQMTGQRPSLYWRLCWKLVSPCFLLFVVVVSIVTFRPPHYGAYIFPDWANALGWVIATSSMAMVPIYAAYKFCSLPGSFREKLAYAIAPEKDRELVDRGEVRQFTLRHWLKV
Sequence of Receptor-type tyrosine-protein kinase FLT3 (Homo sapiens) (P36888 whole entry): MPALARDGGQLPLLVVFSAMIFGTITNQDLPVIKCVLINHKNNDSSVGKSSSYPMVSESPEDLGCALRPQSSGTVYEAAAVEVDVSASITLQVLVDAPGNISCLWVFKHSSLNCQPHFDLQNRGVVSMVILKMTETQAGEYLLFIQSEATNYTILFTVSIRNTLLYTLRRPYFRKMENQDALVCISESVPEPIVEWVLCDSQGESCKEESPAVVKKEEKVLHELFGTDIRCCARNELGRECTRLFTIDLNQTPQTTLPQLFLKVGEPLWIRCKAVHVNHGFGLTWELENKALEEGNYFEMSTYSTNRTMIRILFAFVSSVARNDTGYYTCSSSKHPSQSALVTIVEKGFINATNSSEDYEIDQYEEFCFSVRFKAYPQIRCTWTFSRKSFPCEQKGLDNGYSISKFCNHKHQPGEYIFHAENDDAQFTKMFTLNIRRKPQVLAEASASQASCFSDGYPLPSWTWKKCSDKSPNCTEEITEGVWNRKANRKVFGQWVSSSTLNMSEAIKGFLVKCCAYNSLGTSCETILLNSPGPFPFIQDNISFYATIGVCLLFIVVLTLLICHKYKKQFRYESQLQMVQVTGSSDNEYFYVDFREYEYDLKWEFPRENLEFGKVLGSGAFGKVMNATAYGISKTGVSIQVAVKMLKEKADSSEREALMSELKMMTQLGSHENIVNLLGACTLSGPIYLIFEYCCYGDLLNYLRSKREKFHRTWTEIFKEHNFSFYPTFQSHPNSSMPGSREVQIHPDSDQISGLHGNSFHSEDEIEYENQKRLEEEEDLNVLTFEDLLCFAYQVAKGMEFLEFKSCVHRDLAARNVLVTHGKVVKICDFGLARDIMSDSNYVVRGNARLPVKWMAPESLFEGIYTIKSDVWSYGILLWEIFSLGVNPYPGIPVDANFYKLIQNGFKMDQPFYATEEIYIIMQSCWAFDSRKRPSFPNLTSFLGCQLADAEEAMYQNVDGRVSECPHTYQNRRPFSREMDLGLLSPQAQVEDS

Compound: O=C(c1ccc(C(=O)N2CCC(N3CCCC3)CC2)c(Nc2ccccc2)c1)N1CCC(N2CCCC2)CC1
- IC50 [1]: > 30 µM
- Kd [2]: > 31 µM
- Diffusion coefficient [3]: 0.05 um2/s
- Kb [4]: 2.24 µM
- T1/2 [5]: 6.5 s
- Ki [6]: 0.097 µM
- Activity [7]: Non-Toxic
- T1/2 [8]: 7 s
- ΔTm [9]: < 0.5 °C
- inhibition [10]: 64%
- T1/2 [11]: 23.8 s
- T1/2 [12]: 20.1 s
- Diffusion coefficient [13]: 0.146 um2/s
- Kd [14]: > 13 µM
- Diffusion coefficient [15]: 0.297 um2/s
- IC50 [16]: 3.5 µM
- Diffusion coefficient [17]: 0.043 um2/s
- Stability [18]: Stable
- Activity [19]: inactive
- Ki [20]: > 10 µM
- IC50 [21]: 11 µM
- Kd [22]: 1 µM
